Data as given in ChEMBL document CHEMBL1165965, “Synthesis and structure-activity relationships of 1,2,3,4-tetrahydropyrido[2,3-b]pyrazines as potent and selective inhibitors of the anaplastic lymphoma kinase” (Bioorg Med Chem, 2010).

Key:
[1] = molecular target: T1, Mitogen-activated protein kinase kinase kinase kinase 2 (Homo sapiens) (UniProt Q12851); experiment: Inhibition of MAP4K2 at 1 uM
T1 sequence (whole entry): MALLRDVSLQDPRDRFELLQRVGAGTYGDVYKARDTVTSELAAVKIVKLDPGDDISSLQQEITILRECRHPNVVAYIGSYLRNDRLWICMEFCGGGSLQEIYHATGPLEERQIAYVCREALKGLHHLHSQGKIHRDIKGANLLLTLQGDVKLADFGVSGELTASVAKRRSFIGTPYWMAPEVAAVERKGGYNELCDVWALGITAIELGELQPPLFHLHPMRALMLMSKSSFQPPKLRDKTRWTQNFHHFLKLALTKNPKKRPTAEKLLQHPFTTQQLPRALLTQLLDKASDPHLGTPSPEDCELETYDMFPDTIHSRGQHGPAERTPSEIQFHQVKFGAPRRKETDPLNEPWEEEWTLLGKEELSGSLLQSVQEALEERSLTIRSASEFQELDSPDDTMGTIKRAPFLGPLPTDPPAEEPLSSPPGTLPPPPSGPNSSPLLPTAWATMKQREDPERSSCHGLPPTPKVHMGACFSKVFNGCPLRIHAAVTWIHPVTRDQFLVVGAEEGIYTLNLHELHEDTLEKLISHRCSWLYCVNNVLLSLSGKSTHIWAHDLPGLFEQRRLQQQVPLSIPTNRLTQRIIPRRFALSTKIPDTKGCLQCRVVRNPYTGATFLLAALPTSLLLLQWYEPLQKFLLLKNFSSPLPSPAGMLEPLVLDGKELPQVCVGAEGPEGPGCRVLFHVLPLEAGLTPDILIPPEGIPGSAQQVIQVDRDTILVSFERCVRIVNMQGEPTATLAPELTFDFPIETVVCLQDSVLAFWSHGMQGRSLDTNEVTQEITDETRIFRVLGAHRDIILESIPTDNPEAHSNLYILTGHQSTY

[2] = molecular target: Mitogen-activated protein kinase 7 (Homo sapiens) (UniProt Q13164); experiment: Inhibition of ERK5 at 1 uM
[3] = molecular target: T2, Serine/threonine-protein kinase ULK1 (Homo sapiens) (UniProt O75385); experiment: Inhibition of ULK1 at 1 uM
T2 sequence (whole entry): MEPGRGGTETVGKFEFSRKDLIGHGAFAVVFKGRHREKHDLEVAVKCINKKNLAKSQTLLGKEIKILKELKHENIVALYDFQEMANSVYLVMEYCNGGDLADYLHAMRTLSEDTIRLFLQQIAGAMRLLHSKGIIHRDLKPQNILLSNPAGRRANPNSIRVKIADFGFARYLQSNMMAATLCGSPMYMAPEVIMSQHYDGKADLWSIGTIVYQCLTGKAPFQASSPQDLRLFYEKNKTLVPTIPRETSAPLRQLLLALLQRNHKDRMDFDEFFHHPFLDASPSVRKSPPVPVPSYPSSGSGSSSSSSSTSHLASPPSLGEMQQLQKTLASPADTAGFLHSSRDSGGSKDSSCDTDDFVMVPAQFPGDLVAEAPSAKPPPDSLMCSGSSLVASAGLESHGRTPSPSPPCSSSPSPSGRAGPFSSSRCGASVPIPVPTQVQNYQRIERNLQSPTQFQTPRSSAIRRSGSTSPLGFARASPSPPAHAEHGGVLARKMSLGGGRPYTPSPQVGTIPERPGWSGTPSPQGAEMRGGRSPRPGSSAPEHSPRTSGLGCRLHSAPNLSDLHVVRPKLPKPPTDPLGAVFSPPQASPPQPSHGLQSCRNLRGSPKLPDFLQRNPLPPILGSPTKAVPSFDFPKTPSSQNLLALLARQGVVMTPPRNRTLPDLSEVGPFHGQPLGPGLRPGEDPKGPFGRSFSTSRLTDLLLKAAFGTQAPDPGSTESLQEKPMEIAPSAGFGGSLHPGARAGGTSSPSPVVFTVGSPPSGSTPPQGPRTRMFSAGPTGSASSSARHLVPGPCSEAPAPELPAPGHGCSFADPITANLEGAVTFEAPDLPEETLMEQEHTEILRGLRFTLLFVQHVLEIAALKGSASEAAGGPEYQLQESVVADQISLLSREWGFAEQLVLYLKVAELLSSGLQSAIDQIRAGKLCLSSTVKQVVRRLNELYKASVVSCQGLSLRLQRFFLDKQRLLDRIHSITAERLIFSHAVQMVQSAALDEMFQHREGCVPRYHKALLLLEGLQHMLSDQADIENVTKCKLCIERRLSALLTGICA

[4] = molecular target: Non-receptor tyrosine-protein kinase TYK2 (Homo sapiens) (UniProt P29597); experiment: Inhibition of TYK2 JH1 catalytic domain at 1 uM
Sequence of Non-receptor tyrosine-protein kinase TYK2 (Homo sapiens) (P29597 whole entry, the tested form may be a part): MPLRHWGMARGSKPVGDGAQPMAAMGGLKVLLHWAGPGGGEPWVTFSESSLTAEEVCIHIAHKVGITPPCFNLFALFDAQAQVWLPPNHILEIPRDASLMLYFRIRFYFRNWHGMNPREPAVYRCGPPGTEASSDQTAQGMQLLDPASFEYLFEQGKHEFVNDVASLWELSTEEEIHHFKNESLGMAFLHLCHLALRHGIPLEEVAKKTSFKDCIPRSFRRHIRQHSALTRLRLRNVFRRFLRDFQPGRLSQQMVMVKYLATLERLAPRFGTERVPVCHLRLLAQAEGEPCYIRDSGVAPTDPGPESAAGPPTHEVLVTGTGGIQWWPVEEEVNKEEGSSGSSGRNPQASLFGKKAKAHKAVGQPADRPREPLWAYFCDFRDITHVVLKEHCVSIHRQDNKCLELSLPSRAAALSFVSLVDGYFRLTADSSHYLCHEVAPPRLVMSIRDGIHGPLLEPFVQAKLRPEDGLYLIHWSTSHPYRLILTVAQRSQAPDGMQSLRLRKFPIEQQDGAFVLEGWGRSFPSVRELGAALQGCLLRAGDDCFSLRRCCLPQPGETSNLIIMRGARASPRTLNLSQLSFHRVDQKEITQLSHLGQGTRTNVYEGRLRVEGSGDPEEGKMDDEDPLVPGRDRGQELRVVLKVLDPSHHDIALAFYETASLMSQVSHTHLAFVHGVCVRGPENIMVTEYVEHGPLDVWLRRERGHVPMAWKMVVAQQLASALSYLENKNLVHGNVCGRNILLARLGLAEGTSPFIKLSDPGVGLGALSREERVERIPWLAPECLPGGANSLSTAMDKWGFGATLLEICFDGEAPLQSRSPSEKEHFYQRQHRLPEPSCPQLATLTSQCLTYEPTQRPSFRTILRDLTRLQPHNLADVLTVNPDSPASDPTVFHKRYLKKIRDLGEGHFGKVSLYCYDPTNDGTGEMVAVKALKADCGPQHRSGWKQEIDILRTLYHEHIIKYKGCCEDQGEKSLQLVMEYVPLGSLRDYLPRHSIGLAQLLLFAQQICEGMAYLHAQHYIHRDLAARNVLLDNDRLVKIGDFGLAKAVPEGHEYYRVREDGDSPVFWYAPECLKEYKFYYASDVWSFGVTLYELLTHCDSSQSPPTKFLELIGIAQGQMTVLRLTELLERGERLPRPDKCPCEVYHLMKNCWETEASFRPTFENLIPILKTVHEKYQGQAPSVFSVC
Method in brief: (§1)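 Single-concentration screen on the Ambit KINOMEscan platform, run against a panel of 250–400 kinases. Per-kinase inhibition was also summarized as S(90), the fraction of kinases inhibited by more than 90%.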

[5] = molecular target: Fibroblast growth factor receptor 4 (Homo sapiens) (UniProt P22455); experiment: Inhibition of FGFR4 at 1 uM; method in brief: as §1
[6] = molecular target: MAP kinase-interacting serine/threonine-protein kinase 1 (Homo sapiens) (UniProt Q9BUB5); experiment: Inhibition of MKNK1 at 1 uM
[7] = molecular target: Citron Rho-interacting kinase (Homo sapiens) (UniProt O14578); experiment: Inhibition of CIT at 1 uM
Sequence of Citron Rho-interacting kinase (Homo sapiens) (O14578 whole entry): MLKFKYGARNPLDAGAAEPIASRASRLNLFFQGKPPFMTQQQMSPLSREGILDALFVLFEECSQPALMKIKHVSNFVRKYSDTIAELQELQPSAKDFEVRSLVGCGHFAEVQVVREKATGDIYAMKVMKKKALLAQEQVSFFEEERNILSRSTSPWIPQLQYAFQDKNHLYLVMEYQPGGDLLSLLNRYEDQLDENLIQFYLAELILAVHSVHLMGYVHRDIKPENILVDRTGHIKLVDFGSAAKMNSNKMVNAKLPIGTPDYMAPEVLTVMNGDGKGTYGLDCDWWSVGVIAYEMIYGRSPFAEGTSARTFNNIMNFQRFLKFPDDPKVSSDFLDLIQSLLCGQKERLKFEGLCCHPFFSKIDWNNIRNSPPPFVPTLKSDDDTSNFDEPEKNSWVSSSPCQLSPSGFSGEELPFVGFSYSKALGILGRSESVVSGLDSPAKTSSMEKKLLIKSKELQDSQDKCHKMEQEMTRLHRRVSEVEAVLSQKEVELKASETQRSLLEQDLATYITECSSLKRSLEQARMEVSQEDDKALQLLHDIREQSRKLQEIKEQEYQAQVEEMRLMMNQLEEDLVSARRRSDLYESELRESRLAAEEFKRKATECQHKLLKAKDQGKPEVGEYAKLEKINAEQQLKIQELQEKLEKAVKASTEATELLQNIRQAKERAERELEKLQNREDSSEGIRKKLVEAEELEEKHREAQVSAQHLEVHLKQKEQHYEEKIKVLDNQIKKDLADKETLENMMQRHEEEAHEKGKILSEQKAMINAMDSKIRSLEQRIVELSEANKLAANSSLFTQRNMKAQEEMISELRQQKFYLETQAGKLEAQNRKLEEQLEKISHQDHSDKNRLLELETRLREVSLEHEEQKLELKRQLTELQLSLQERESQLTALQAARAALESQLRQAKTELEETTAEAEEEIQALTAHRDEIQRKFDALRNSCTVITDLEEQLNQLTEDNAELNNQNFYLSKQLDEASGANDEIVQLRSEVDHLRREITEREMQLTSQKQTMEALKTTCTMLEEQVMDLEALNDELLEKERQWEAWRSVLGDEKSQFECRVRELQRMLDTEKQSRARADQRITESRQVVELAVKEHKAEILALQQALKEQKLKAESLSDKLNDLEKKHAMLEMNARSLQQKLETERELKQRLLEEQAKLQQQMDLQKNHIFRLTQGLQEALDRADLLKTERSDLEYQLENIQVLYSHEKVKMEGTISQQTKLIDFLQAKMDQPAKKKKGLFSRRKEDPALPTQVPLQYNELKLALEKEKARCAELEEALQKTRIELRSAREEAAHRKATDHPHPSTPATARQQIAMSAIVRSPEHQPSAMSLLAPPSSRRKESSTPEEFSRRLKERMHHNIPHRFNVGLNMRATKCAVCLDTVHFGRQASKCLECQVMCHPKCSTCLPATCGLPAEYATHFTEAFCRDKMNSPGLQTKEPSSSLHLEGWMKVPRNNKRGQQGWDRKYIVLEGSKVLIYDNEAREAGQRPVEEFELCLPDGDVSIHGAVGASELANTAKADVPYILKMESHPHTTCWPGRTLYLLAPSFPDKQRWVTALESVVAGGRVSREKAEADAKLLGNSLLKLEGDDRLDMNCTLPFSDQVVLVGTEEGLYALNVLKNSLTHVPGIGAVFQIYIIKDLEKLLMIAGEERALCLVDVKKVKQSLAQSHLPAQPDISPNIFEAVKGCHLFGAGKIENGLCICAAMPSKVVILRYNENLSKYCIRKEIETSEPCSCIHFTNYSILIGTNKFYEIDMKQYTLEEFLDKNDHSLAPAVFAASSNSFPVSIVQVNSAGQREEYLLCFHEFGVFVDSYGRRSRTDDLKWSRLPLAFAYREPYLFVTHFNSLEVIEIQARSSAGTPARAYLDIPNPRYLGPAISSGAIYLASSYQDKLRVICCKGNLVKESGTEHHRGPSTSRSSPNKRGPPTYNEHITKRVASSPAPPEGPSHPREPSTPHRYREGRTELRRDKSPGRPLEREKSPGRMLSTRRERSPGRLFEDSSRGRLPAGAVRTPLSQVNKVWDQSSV

[8] = molecular target: Fibroblast growth factor receptor 2 (Homo sapiens) (UniProt P21802); experiment: Inhibition of FGFR2 at 1 uM
Sequence of Fibroblast growth factor receptor 2 (Homo sapiens) (P21802 22-821 limits assumed): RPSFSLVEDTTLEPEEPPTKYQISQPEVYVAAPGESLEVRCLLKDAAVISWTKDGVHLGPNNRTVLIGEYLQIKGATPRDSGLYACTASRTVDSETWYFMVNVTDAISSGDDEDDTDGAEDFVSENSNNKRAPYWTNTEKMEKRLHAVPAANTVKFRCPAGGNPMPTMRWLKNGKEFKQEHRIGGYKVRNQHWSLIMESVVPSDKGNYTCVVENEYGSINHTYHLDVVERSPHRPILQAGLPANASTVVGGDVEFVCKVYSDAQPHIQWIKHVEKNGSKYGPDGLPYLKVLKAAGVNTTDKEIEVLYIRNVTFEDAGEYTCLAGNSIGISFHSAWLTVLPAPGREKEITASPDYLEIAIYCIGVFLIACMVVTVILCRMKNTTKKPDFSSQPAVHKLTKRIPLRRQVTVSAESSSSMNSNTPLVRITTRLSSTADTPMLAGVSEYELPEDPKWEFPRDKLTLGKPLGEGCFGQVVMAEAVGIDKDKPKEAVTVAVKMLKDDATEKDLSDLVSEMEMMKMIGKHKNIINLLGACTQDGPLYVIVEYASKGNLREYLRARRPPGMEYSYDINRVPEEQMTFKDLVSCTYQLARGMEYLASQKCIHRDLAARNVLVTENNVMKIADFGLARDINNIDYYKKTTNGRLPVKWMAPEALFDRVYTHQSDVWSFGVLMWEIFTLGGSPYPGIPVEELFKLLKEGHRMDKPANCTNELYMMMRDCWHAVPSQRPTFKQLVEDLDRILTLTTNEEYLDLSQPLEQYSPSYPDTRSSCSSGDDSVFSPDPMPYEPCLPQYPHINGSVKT
Method in brief: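 Single-concentration screen using Ambit Bioscience KINOMEscan technology across a panel of 250–400 kinases. Per-kinase inhibition from this screen was summarized as S(90), the fraction of kinases inhibited by more than 90%.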

[9] = molecular target: Phosphatidylinositol 4,5-bisphosphate 3-kinase catalytic subunit alpha isoform (Homo sapiens) (UniProt P42336); experiment: Inhibition of PIK3CA at 1 uM
Sequence of Phosphatidylinositol 4,5-bisphosphate 3-kinase catalytic subunit alpha isoform (Homo sapiens) (P42336 whole entry, canonical isoform): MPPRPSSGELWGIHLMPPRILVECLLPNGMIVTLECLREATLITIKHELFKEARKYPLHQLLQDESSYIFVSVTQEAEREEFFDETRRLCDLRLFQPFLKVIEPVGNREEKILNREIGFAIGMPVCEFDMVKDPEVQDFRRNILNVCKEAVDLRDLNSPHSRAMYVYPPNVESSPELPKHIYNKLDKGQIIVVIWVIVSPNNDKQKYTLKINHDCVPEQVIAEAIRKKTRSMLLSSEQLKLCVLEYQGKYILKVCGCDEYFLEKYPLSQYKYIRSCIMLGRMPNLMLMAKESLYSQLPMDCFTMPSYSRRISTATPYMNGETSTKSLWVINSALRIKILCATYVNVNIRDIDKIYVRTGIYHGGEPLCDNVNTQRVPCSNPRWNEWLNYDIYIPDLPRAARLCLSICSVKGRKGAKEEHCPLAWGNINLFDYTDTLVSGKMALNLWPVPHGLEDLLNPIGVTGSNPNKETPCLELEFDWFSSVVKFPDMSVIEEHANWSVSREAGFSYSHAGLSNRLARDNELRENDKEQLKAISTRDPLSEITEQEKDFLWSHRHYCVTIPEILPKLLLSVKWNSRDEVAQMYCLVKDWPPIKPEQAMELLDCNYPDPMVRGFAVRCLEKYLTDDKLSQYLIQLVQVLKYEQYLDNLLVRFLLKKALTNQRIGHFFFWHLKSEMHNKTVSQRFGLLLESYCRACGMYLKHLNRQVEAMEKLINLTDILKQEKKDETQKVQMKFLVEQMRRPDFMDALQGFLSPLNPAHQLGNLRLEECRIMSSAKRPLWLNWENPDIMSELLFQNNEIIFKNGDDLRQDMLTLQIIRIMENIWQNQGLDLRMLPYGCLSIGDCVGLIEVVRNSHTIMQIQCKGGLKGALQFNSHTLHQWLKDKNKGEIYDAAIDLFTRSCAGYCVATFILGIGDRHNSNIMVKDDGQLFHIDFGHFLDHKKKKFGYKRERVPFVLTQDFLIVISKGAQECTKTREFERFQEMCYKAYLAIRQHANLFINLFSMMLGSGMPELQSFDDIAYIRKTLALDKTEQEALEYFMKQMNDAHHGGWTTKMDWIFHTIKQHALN

[10] = molecular target: T3, Dual specificity mitogen-activated protein kinase kinase 6 (Homo sapiens) (UniProt P52564); experiment: Inhibition of MEK6 at 1 uM
T3 sequence (whole entry): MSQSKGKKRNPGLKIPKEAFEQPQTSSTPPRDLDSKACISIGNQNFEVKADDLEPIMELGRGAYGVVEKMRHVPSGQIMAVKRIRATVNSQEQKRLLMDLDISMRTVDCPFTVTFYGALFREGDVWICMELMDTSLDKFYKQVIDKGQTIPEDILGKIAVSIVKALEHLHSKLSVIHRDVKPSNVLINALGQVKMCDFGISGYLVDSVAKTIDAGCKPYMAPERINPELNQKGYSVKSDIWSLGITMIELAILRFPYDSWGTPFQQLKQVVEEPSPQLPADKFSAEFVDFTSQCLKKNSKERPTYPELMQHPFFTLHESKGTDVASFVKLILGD
Method in brief: (§2)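 Kinase-panel screen using KINOMEscan technology, with 250–400 kinases per panel. Each compound was tested at a single concentration, and inhibition of each kinase was recorded. Selectivity was summarised as S(90), the fraction of kinases inhibited by more than 90%.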

[11] = molecular target: Protein-tyrosine kinase 2-beta (Homo sapiens) (UniProt Q14289); experiment: Inhibition of PYK2 at 1 uM; method in brief: as §1
[12] = molecular target: Serine/threonine-protein kinase MARK2 (Homo sapiens) (UniProt Q7KZI7); experiment: Inhibition of MARK2 at 1 uM; method in brief: as §2

inhibition [1] | inhibition [2] | inhibition [3] | inhibition [4] | inhibition [5] | inhibition [6] | inhibition [7] | inhibition [8] | inhibition [9] | inhibition [10] | inhibition [11] | inhibition [12] | Structure (SMILES)
< 50% | < 50% | < 50% | 72% | < 50% | < 50% | < 50% | < 50% | < 50% | < 50% | 84% | 66% | CC(=O)N1CCN(c2cc(-c3cnc4c(c3)N(Cc3cc(Cl)ccc3C(F)(F)F)CCN4)ccn2)CC1
– | – | – | < 50% | < 50% | – | – | < 50% | < 50% | 93% | < 50% | 85% | O=C(O)c1ccc(-c2cnc3c(c2)N(Cc2cc(Cl)ccc2C(F)(F)F)CCN3)cc1
– | – | – | < 50% | < 50% | – | – | < 50% | < 50% | < 50% | < 50% | < 50% | O=C(c1ccc(-c2cnc3c(c2)N(Cc2cc(Cl)ccc2C(F)(F)F)CCN3)cc1)N1CCCCC1
< 50% | < 50% | < 50% | 79% | < 50% | < 50% | < 50% | < 50% | < 50% | < 50% | 71% | < 50% | CN1CCN(c2ccc(-c3cnc4c(c3)N(Cc3cc(Cl)ccc3C(F)(F)F)CCN4)cn2)CC1
70% | < 50% | < 50% | < 50% | < 50% | < 50% | < 50% | < 50% | < 50% | < 50% | < 50% | < 50% | CN1CCN(c2ccc(-c3cnc4c(c3)N(Cc3cc(F)ccc3F)CCN4)cn2)CC1
< 50% | < 50% | < 50% | < 50% | < 50% | < 50% | < 50% | < 50% | < 50% | < 50% | < 50% | < 50% | CN1CCN(c2ccc(-c3cnc4c(c3)N(Cc3cc(Cl)ccc3Cl)CCN4)cn2)CC1
– | – | – | < 50% | < 50% | – | – | < 50% | < 50% | < 50% | 68% | < 50% | COC1CCN(C(=O)c2ccc(-c3cnc4c(c3)N(Cc3cc(Cl)ccc3C(F)(F)F)CCN4)cc2)CC1
92% | < 50% | < 50% | < 50% | < 50% | < 50% | < 50% | < 50% | < 50% | < 50% | < 50% | < 50% | CN1CCN(c2ccc(-c3cnc4c(c3)N(Cc3c(F)ccc(F)c3Cl)CCN4)cn2)CC1
70% | < 50% | < 50% | 72% | < 50% | < 50% | < 50% | < 50% | < 50% | < 50% | 87% | < 50% | FC(F)(F)c1ccc(Cl)cc1CN1CCNc2ncc(-c3ccnc(N4CCNCC4)c3)cc21
– | – | – | < 50% | < 50% | – | – | < 50% | < 50% | < 50% | 90.8% | 72.3% | O=C(c1ccc(-c2cnc3c(c2)N(Cc2cc(Cl)ccc2C(F)(F)F)CCN3)cc1)N1CCC(N2CCCC2)CC1
